Assays:
Settings in all cases: stereoisomer not certain
OR10A4 (Homo sapiens) = target: T1, OR10A4 (Homo sapiens) (UniProt Q9H209)
T1 sequence (whole entry): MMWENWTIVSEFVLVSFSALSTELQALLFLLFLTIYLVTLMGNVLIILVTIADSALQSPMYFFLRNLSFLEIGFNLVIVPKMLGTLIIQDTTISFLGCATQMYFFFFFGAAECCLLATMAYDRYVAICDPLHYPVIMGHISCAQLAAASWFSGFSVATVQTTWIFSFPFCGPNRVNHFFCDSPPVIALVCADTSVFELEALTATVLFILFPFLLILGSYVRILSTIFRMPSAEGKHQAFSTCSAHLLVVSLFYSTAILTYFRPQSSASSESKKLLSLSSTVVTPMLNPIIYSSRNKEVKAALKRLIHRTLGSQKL
Procedure, shortened: (§1)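 Transient luciferase assays in mammalian cell lines were common, though methods varied by source. The values come from published papers and their supplementary material, with extra details from the original authors when needed. Responsive refers to a measured signal the original authors judged statistically different from baseline, and non-responsive (inactive) to the remainder.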

OR10A5 (Homo sapiens) = target: T2, OR10A5 (Homo sapiens) (UniProt Q9H207)
T2 sequence (whole entry): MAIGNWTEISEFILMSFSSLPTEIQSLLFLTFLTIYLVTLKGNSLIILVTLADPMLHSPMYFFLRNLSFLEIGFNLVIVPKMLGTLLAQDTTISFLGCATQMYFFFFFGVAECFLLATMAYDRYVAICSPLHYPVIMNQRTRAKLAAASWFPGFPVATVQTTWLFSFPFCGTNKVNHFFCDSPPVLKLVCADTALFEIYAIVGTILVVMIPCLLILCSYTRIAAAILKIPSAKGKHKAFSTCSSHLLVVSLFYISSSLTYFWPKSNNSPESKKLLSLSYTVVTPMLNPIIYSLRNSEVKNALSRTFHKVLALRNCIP
Procedure, shortened: as §1

OR10A6 (Homo sapiens) = target: T3, OR10A6 (Homo sapiens) (UniProt Q8NH74)
T3 sequence (whole entry): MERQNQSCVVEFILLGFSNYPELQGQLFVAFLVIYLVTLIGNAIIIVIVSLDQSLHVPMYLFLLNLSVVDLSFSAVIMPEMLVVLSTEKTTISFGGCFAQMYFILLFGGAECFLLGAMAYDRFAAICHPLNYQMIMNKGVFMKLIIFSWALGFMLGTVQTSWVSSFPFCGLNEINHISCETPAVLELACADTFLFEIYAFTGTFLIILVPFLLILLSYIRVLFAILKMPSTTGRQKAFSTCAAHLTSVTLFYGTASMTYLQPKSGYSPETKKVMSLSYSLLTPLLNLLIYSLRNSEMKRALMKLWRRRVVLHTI
Procedure, shortened: as §1

OR10A7 (Homo sapiens) = target: T4, OR10A7 (Homo sapiens) (UniProt Q8NGE5)
T4 sequence (whole entry): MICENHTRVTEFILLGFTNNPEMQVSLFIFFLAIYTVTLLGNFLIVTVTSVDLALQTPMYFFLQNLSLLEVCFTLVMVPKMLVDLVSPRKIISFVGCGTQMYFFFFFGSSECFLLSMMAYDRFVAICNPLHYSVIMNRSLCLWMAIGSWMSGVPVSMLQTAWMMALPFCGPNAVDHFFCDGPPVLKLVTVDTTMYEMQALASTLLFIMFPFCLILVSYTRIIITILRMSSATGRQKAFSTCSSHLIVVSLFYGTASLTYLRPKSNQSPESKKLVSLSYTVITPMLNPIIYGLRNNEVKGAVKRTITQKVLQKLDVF
Procedure, shortened: as §1

OR10AC1 (Homo sapiens) = OR10AC1 (Homo sapiens) (UniProt Q8NH08)
Procedure, shortened: as §1

OR10AD1 (Homo sapiens) = target: T5, OR10AD1 (Homo sapiens) (UniProt Q8NGE0)
T5 sequence (whole entry): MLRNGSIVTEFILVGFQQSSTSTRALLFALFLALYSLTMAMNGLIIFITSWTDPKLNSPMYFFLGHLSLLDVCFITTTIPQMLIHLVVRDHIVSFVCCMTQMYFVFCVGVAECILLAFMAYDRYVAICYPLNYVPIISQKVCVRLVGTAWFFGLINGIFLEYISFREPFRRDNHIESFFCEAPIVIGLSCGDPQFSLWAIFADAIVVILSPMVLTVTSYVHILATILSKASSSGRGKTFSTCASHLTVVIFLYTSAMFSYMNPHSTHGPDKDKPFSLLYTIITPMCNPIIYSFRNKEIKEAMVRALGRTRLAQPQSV
Procedure, shortened: as §1

OR10AG1 (Homo sapiens) = target: T6, OR10AG1 (Homo sapiens) (UniProt Q8NH19)
T6 sequence (whole entry): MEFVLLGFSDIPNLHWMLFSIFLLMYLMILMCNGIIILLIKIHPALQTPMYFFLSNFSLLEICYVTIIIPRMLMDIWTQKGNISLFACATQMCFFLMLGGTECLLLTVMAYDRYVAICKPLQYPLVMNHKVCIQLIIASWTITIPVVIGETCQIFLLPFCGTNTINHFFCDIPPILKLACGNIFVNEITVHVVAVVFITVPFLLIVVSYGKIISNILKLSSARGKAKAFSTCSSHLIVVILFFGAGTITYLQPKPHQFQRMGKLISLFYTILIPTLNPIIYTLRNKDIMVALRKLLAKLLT
Procedure, shortened: as §1

OR10C1 (Homo sapiens) = target: T7, OR10C1 (Homo sapiens) (UniProt Q96KK4)
T7 sequence (whole entry): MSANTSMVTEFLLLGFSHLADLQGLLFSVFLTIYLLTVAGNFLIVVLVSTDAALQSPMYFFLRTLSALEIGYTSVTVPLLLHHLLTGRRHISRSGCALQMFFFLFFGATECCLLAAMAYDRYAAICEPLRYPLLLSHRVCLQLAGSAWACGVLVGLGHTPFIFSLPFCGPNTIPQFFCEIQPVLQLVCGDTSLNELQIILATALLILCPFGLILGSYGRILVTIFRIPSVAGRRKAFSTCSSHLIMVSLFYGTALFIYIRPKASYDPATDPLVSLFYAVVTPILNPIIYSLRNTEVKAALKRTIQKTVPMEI
Procedure, shortened: as §1

OR10G2 (Homo sapiens) = target: T8, OR10G2 (Homo sapiens) (UniProt Q8NGC3)
T8 sequence (whole entry): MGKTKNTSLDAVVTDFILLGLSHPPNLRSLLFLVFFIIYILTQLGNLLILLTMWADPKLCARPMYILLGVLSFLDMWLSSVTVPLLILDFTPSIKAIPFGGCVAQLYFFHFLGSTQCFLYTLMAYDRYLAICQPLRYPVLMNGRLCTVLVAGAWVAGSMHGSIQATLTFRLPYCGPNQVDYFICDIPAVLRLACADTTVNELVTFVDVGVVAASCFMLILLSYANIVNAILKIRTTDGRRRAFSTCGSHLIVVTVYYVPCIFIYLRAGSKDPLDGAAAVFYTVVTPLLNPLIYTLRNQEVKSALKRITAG
Procedure, shortened: as §1

OR10G3 (Homo sapiens) = target: T9, OR10G3 (Homo sapiens) (UniProt Q8NGC4)
T9 sequence (whole entry): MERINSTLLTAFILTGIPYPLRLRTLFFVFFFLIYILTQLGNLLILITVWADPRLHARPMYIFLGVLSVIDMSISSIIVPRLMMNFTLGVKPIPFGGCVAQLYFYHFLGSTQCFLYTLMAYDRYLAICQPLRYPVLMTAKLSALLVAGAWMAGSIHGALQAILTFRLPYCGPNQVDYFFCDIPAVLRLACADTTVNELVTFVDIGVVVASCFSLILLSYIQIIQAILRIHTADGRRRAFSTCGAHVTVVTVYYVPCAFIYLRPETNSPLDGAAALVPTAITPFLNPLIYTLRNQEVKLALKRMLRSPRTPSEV
Procedure, shortened: as §1

OR10G4 (Homo sapiens) = target: T10, OR10G4 (Homo sapiens) (UniProt Q8NGN3)
T10 sequence (whole entry): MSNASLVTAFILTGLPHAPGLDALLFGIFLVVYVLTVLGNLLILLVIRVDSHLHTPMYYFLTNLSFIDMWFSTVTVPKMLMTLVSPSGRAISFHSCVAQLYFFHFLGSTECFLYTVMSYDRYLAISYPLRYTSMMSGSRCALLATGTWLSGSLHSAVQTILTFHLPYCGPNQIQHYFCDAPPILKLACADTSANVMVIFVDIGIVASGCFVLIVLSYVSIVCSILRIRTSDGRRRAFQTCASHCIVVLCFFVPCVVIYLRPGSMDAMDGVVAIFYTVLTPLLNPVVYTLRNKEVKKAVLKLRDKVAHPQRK
Procedure, shortened: as §1

OR10G6 (Homo sapiens) = target: T11, OR10G6 (Homo sapiens) (UniProt Q8NH81)
T11 sequence (whole entry): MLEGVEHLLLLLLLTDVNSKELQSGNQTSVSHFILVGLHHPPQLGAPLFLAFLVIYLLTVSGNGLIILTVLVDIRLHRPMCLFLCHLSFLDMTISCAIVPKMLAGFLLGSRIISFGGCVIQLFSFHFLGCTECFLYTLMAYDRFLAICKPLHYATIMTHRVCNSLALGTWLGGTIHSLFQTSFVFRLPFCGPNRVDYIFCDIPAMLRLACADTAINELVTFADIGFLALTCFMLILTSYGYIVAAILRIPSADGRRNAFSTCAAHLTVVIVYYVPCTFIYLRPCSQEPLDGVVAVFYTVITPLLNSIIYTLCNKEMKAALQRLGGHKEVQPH
Procedure, shortened: as §1

OR10G7 (Homo sapiens) = target: T12, OR10G7 (Homo sapiens) (UniProt Q8NGN6)
T12 sequence (whole entry): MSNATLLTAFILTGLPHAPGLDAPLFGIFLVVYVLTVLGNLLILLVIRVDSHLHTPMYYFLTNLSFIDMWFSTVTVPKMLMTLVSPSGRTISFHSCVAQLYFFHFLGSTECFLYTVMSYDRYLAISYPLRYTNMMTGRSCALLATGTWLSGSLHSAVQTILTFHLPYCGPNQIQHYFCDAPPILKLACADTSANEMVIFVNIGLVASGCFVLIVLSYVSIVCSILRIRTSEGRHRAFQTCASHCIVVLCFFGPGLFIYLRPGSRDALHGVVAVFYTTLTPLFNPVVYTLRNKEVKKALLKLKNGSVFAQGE
Procedure, shortened: as §1

OR10G8 (Homo sapiens) = target: T13, OR10G8 (Homo sapiens) (UniProt Q8NGN5)
T13 sequence (whole entry): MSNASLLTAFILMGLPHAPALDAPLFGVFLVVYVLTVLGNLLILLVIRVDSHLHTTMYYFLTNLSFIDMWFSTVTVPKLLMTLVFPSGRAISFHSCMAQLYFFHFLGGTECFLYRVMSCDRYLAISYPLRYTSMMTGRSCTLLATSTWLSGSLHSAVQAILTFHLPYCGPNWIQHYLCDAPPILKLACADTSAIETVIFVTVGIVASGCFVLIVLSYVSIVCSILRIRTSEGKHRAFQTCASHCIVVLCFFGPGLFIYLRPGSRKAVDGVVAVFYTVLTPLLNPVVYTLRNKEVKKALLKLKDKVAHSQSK
Procedure, shortened: as §1

OR10G9 (Homo sapiens) = target: T14, OR10G9 (Homo sapiens) (UniProt Q8NGN4)
T14 sequence (whole entry): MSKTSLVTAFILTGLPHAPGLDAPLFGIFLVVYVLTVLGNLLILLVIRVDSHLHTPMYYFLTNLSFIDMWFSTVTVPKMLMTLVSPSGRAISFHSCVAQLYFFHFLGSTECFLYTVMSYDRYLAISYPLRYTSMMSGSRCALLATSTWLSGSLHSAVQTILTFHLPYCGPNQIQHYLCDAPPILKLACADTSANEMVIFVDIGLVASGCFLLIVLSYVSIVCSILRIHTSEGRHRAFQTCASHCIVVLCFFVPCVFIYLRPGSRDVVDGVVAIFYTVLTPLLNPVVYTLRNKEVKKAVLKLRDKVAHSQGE
Procedure, shortened: as §1

OR10H1 (Homo sapiens) = target: T15, OR10H1 (Homo sapiens) (UniProt Q9Y4A9)
T15 sequence (whole entry): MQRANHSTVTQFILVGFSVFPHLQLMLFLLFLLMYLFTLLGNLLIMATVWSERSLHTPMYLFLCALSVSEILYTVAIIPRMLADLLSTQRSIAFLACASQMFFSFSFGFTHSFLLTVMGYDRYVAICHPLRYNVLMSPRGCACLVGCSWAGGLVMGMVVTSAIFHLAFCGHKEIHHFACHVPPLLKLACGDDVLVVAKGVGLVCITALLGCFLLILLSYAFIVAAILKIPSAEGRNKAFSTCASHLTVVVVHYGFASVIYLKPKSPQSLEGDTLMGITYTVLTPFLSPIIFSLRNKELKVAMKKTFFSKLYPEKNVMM
Procedure, shortened: as §1

OR10H2 (Homo sapiens) = target: T16, OR10H2 (Homo sapiens) (UniProt O60403)
T16 sequence (whole entry): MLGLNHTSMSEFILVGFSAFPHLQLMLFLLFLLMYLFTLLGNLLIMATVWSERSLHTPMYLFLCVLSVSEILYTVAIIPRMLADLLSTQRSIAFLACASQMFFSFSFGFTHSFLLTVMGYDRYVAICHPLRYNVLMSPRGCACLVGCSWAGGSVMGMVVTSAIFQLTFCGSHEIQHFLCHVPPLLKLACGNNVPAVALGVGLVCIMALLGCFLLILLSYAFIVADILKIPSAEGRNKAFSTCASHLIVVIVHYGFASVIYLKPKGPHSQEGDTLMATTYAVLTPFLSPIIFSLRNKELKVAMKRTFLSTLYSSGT
Procedure, shortened: as §1

OR10H3 (Homo sapiens) = target: T17, OR10H3 (Homo sapiens) (UniProt O60404)
T17 sequence (whole entry): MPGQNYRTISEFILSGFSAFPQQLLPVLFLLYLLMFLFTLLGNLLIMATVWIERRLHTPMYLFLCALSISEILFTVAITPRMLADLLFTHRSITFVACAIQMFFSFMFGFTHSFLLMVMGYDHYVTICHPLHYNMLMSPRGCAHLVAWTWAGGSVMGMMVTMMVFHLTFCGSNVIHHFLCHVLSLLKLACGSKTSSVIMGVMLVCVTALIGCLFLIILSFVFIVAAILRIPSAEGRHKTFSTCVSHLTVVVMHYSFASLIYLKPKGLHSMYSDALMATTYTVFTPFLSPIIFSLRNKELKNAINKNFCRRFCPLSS
Procedure, shortened: as §1

Measured: odorant receptor agonist call;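 further: active if original authors judged signal statistically different from baseline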

Chain of OR10AC1 (Homo sapiens) (Q8NH08 whole entry): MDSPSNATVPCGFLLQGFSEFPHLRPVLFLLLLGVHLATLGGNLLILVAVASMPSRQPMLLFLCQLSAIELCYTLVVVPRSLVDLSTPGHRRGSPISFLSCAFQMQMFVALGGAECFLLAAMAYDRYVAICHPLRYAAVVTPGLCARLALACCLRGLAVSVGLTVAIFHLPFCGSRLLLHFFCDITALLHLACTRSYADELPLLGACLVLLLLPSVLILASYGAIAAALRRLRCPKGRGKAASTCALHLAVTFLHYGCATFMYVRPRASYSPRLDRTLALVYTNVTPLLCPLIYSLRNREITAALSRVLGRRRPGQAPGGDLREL

CC(=O)c1c(C)c([N+](=O)[O-])c(C(C)(C)C)c([N+](=O)[O-])c1C
inactive: all assays above

— the M2OR odorant receptor database
